According to ChEMBL document CHEMBL1955824, “Indeno[1,2-b]indole derivatives as a novel class of potent human protein kinase CK2 inhibitors” (Bioorg Med Chem, 2012):

Columns and labels:
[1] = target: Serine/threonine-protein kinase B-raf (Homo sapiens, UniProt P15056); experiment: Inhibition of human recombinant B-RAF expressed in Sf9 cells using MEK1 KM as substrate after 80 mins by scintillation counting
Outline: (§1)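 Commercial radiometric panel of His-tagged or GST-fused human kinases expressed in Sf9 cells, affinity-purified. Inhibitor added in 10% DMSO. Ten concentrations tested in singlicate; IC50 taken from dose–response curves.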

[2] = target: Insulin-like growth factor 1 receptor (Homo sapiens, UniProt P08069); experiment: Inhibition of human recombinant IGF1R expressed in Sf9 cells using poly(E,Y)4:1 as substrate after 80 mins by scintillation counting; outline: as §1
Insulin receptor = Insulin receptor (Homo sapiens, UniProt P06213); experiment: Inhibition of human recombinant INS-R expressed in Sf9 cells using poly(A,E,K,Y)6:2:5:1 as substrate after 80 mins by scintillation counting; outline: as §1
Ephrin type-B receptor 4 = Ephrin type-B receptor 4 (Homo sapiens, UniProt P54760); experiment: Inhibition of human recombinant EPHB4 expressed in Sf9 cells using poly(E,Y)4:1 as substrate after 80 mins by scintillation counting; outline: as §1
[3] = target: Receptor tyrosine-protein kinase erbB-2 (Homo sapiens, UniProt P04626); experiment: Inhibition of human recombinant ERBB2 expressed in Sf9 cells using poly(E,Y)4:1 as substrate after 80 mins by scintillation counting; outline: as §1
[4] = target: Proto-oncogene tyrosine-protein kinase Src (Homo sapiens, UniProt P12931); experiment: Inhibition of human recombinant SRC expressed in Sf9 cells using poly(E,Y)4:1 as substrate after 80 mins by scintillation counting; outline: as §1
Focal adhesion kinase 1 = Focal adhesion kinase 1 (Homo sapiens, UniProt Q05397); experiment: Inhibition of human recombinant FAK expressed in Sf9 cells using poly(E,Y)4:1 as substrate after 80 mins by scintillation counting; outline: as §1
Aurora kinase A = Aurora kinase A (Homo sapiens, UniProt O14965); experiment: Inhibition of human recombinant aurora-A expressed in Sf9 cells using tetra(LRRWSLG) as substrate after 80 mins by scintillation counting; outline: as §1
[5] = target: Serine/threonine-protein kinase PLK1 (Homo sapiens, UniProt P53350); experiment: Inhibition of human recombinant PLK1 expressed in Sf9 cells using casein as substrate after 80 mins by scintillation counting; outline: as §1
[6] = target: Cyclin-dependent kinase 4/cyclin D1 (Homo sapiens, UniProt P11802); experiment: Inhibition of human recombinant CDK4/CyclinD1 expressed in Sf9 cells using RB-CTF as substrate after 80 mins by scintillation counting; outline: as §1
[7] = target: Vascular endothelial growth factor receptor 3 (Homo sapiens, UniProt P35916); experiment: Inhibition of human recombinant VEGF-R3 expressed in Sf9 cells using poly(E,Y)4:1 as substrate after 80 mins by scintillation counting; outline: as §1
[8] = target: Mitogen-activated protein kinase kinase kinase 8 (Homo sapiens, UniProt P41279); experiment: Inhibition of human recombinant COT expressed in Sf9 cells assessed as autophosphorylation after 80 mins by scintillation counting; outline: as §1
[9] = target: Cyclin-dependent kinase 2/cyclin A (Homo sapiens, UniProt P24941); experiment: Inhibition of human recombinant CDK2/CyclinA expressed in Sf9 cells using histone H1 as substrate after 80 mins by scintillation counting; outline: as §1
[10] = target: Serine/threonine-protein kinase PLK4 (Homo sapiens, UniProt O00444); experiment: Inhibition of human recombinant SAK expressed in Sf9 cells using p38alpha-KRKR as substrate after 80 mins by scintillation counting; outline: as §1
Angiopoietin-1 receptor = Angiopoietin-1 receptor (Homo sapiens, UniProt Q02763); experiment: Inhibition of human recombinant TIE2 expressed in Sf9 cells using poly(E,Y)4:1 as substrate after 80 mins by scintillation counting; outline: as §1
Aurora kinase B = Aurora kinase B (Homo sapiens, UniProt Q96GD4); experiment: Inhibition of human recombinant aurora-B expressed in Sf9 cells using tetra(LRRWSLG) as substrate after 80 mins by scintillation counting; outline: as §1
[11] = target: NUAK family SNF1-like kinase 1 (Homo sapiens, UniProt O60285); experiment: Inhibition of human recombinant ARK5 expressed in Sf9 cells assessed as autophosphorylation after 80 mins by scintillation counting; outline: as §1
[12] = target: RAC-alpha serine/threonine-protein kinase (Homo sapiens, UniProt P31749); experiment: Inhibition of human recombinant AKT1 expressed in Sf9 cells using GSK3(14-27) as substrate after 80 mins by scintillation counting; outline: as §1
[13] = target: Hepatocyte growth factor receptor (Homo sapiens, UniProt P08581); experiment: Inhibition of human recombinant MET expressed in Sf9 cells using poly(A,E,K,Y)6:2:5:1 as substrate after 80 mins by scintillation counting; outline: as §1
[14] = target: Vascular endothelial growth factor receptor 2 (Homo sapiens, UniProt P35968); experiment: Inhibition of human recombinant VEGF-R2 expressed in Sf9 cells using poly(E,Y)4:1 as substrate after 80 mins by scintillation counting; outline: as §1
[15] = target: Casein kinase II alpha/beta (Homo sapiens) (UniProt P67870+P68400); experiment: Inhibition of human CSNK2A1/2B expressed in Escherichia coli BL21(DE3) using RRRDDDSDDD as substrate at 10 uM after 15 mins by scintillation counting
Outline: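 Holoenzyme from CSNK2A1 and CSNK2B subunits expressed separately in E. coli, extracts combined, column-purified. Enzyme preincubated with inhibitor in DMSO in Tris pH 7.5 kinase buffer. Final ATP 60 µM, peptide 114 µM. Incubated 37 °C for 15 min, spotted on P81 paper, washed with phosphoric acid and ethanol, then counted. Controls: DMSO (0%), no CK2 (100%).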

[16] = target: Casein kinase II alpha/beta (Homo sapiens, UniProt P68400); experiment: Inhibition of human CSNK2A1/2B expressed in Escherichia coli BL21(DE3) using RRRDDDSDDD as substrate after 15 mins by scintillation counting
[17] = Inhibition of calf thymus casein kinase-2 using casein as substrate after 15 mins by liquid scintillation counting; design: species or system Bos taurus
[18] = Inhibition of casein kinase-2
Outline: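 Recombinant human CK2 holoenzyme (CSNK2A1 and CSNK2B expressed separately in E. coli, extracts combined and purified), preincubated with compound in DMSO in kinase buffer pH 7.5. 37 °C, 15 min, P81 paper, scintillation counting. IC50 from dose–response over 0.01–30 µM, at least triplicate independent experiments.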

[19] = Inhibition of rat liver casein kinase-2 preincubated for 5 mins prior ATP addition measured after 40 mins
[20] = Growth inhibition of human KYSE-70 cells at 20 uM after 96 hrs by crystal violet staining; type: functional; details: KYSE-70, 96 h, read-out: GI
Outline: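 KYSE-70 esophageal cancer cells grown in RPMI 1640 with 10% FCS, penicillin G and streptomycin. Cells exposed 96 h to compounds dissolved in DMF (final solvent 0.1%). Fixed 20 min in 1% glutaraldehyde, stained 30 min with 0.02% crystal violet, washed 30 min in water. Bound dye dissolved in ethanol/water 7:3, absorbance read at 570 nm.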

Casein kinase II alpha/beta (Homo sapiens), sequence (P67870 2-215 limits assumed): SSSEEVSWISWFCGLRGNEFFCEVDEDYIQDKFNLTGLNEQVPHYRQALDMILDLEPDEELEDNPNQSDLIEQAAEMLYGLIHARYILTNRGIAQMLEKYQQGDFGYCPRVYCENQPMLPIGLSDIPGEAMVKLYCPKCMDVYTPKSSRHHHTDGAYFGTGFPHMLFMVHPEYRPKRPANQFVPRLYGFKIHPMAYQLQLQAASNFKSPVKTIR
Casein kinase II alpha/beta (Homo sapiens), sequence (P68400 whole entry partner): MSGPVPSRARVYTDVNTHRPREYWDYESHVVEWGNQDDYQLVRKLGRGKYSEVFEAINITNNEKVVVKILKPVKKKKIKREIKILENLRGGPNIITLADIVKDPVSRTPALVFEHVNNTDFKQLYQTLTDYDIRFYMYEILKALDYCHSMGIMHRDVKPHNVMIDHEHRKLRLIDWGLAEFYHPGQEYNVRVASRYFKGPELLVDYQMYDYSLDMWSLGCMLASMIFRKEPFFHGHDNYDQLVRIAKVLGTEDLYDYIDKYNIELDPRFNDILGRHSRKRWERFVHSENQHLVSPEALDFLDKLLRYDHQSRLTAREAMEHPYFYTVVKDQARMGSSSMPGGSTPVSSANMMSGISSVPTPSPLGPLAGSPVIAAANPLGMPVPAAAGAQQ
Serine/threonine-protein kinase B-raf, sequence (P15056 whole entry, the tested form may be a part): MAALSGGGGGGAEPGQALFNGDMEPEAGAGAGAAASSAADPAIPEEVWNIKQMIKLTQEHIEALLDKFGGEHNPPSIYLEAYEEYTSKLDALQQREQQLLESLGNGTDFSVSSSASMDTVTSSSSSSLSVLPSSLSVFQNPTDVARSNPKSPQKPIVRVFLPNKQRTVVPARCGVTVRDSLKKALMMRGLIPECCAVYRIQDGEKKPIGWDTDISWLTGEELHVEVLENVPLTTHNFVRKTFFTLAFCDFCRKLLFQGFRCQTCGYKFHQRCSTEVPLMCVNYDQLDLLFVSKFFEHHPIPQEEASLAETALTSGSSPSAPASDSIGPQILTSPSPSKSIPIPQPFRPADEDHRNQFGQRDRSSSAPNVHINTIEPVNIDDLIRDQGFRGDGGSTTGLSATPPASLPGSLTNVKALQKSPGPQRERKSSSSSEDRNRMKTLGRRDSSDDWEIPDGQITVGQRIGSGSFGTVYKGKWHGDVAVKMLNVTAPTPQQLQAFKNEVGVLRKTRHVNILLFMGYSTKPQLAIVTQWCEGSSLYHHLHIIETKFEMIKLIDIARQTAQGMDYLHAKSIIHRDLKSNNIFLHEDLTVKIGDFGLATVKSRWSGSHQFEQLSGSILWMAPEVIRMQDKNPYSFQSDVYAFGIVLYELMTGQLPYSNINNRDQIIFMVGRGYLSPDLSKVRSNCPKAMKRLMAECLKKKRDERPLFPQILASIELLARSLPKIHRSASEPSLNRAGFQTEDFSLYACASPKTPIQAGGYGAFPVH
Vascular endothelial growth factor receptor 3, sequence (P35916 whole entry): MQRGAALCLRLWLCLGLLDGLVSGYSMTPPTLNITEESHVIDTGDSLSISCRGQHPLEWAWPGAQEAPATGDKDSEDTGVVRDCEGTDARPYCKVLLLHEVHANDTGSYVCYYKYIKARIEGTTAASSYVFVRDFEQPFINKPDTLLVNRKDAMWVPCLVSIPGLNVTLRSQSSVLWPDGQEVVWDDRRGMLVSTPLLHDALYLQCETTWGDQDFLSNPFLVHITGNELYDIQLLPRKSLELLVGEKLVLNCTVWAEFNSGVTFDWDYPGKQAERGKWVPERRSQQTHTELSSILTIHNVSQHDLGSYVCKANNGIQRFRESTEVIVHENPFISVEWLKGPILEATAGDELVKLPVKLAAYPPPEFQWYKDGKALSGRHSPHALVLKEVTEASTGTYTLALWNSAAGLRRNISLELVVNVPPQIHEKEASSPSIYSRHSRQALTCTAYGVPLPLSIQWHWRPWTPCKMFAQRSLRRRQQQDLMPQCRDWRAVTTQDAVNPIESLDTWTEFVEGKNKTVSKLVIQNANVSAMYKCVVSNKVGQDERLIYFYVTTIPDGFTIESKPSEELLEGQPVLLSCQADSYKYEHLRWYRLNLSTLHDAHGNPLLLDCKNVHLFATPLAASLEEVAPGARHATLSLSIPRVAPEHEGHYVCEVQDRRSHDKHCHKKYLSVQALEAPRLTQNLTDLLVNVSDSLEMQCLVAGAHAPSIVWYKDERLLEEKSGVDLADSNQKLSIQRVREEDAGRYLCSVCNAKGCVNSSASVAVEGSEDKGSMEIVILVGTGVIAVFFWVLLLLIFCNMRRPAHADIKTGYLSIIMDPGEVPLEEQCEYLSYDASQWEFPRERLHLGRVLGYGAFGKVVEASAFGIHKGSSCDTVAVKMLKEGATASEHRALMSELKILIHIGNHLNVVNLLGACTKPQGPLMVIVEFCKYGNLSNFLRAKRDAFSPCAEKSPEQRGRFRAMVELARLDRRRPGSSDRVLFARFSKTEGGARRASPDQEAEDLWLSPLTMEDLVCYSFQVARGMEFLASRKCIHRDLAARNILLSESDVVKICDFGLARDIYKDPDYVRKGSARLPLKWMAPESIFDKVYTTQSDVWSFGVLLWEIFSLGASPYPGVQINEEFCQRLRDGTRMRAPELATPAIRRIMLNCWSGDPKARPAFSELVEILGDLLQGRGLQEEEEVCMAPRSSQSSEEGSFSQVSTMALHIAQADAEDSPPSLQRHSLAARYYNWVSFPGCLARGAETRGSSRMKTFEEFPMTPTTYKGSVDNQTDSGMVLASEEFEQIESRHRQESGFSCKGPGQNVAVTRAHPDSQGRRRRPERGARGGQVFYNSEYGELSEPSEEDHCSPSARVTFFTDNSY
Ephrin type-B receptor 4, sequence (P54760 whole entry): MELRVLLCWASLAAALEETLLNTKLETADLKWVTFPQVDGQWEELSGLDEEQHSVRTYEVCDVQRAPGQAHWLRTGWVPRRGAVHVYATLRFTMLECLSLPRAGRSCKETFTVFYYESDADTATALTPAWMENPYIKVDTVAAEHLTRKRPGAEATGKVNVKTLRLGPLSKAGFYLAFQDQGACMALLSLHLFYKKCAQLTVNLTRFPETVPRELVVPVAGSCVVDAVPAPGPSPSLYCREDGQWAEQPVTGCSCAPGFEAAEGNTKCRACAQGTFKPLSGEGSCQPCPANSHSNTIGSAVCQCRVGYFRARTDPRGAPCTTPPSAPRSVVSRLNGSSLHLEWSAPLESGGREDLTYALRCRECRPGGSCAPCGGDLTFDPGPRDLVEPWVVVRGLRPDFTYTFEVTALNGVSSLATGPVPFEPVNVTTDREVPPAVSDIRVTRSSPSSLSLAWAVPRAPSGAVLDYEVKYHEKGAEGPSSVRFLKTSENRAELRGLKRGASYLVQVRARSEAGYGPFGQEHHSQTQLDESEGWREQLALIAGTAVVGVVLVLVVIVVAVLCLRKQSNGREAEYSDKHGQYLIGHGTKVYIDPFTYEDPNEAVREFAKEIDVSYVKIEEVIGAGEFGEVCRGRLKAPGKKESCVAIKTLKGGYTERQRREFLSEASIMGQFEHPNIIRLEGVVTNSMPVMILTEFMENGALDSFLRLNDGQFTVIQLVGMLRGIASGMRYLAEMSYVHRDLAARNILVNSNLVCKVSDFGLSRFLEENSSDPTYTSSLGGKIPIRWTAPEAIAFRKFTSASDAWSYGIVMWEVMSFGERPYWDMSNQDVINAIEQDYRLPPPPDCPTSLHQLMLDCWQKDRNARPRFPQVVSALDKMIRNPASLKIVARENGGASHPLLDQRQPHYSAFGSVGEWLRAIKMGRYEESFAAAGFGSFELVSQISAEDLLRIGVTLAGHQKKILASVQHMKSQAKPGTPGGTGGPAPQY
Serine/threonine-protein kinase PLK1, sequence (P53350 whole entry): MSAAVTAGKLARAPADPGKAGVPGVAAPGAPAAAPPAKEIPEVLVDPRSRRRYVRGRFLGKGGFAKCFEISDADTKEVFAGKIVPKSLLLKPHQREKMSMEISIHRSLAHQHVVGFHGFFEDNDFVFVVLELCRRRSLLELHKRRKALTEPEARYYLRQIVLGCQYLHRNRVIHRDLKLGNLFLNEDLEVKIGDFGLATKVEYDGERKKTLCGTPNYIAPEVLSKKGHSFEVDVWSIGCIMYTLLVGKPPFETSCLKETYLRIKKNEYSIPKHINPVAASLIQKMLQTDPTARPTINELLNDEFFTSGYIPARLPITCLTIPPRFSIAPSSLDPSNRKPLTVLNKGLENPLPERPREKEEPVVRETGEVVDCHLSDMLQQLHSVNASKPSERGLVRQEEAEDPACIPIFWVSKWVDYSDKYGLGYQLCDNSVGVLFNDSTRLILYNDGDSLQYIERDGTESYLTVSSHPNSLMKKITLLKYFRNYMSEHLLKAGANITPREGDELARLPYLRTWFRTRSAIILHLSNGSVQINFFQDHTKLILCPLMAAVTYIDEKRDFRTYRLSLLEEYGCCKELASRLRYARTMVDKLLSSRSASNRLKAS
Aurora kinase B, sequence (Q96GD4 whole entry): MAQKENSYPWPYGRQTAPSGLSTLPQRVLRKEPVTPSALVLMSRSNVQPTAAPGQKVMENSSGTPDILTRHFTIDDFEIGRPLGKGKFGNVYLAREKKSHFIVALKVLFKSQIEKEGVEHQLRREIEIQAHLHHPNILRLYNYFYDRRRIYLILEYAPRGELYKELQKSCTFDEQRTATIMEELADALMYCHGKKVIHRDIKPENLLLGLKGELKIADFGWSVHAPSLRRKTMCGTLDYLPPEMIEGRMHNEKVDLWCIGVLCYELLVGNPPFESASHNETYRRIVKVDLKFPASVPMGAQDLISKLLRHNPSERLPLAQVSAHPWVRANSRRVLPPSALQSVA
Casein kinase II alpha/beta, sequence (P67870 whole entry): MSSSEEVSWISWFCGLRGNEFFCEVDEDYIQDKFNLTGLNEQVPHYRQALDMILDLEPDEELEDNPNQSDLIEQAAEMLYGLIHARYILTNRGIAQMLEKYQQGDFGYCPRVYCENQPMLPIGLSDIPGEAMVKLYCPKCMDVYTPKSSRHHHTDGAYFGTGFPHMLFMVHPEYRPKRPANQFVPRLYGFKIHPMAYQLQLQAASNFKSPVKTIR
Casein kinase II alpha/beta, sequence (P68400 whole entry): as the sequence (P68400 whole entry partner) above

For `O=c1oc2c(O)c(O)cc3c(=O)oc4c(O)c(O)cc1c4c23` [ELLAGIC ACID], the IC50 [1] was 1.76 µM, the IC50 [2] was 0.25 µM and the IC50 (Insulin receptor) was 0.34 µM. It also gave an IC50 (Ephrin type-B receptor 4) of 1.83 µM, an IC50 [3] of 3.54 µM and an IC50 [4] of 0.8 µM. It also gave an IC50 (Focal adhesion kinase 1) of 3.11 µM, an IC50 (Aurora kinase A) of 2.48 µM and an IC50 [5] of 3.34 µM. It also gave an IC50 [6] of 1.09 µM, an IC50 [7] of 1.54 µM and an IC50 [8] of 2.37 µM. For the same compound, the IC50 [9] was 3.39 µM, the IC50 [10] was 2.97 µM and the IC50 (Angiopoietin-1 receptor) was 0.26 µM. The IC50 (Aurora kinase B) was 2.5 µM, the IC50 [11] was 0.51 µM and the IC50 [12] was 3.34 µM. For the same compound, the IC50 [13] was 0.58 µM and the IC50 [14] was 0.79 µM.

Work on `O=C1CCCc2c1c1c(n2Cc2ccccc2)-c2ccccc2C1=O` yielded an inhibition [15] of 48%.

With `COC(=O)C1C(=O)c2c3c(n(Cc4ccccc4)c2CC1C)-c1ccccc1C3=O` (configuration not stated) the inhibition [15] was 15%.

Compound `COc1ccc(CCn2c3c(c4c2-c2ccccc2C4=O)C(=O)CCC3)cc1OC` has an inhibition [15] of 50%.

Compound `O=C1CC(c2ccccc2)Cc2c1c1c(n2Cc2ccccc2)-c2ccccc2C1=O` (racemic) has an inhibition [15] of 3%.

Compound `CC(c1ccccc1)n1c2c(c3c1-c1ccccc1C3=O)C(=O)CCC2` (configuration not stated) has an IC50 [16] of 4.66 µM and an inhibition [15] of 66%.

Compound `Brc1c(Br)c(Br)c2[nH]nnc2c1Br` [TETRABROMOBENZOTRIAZOLE] has an IC50 [17] of 1.6 µM.

`O=C1c2ccccc2-c2c1c1c(O)cccc1n2Cc1ccccc1` gave an inhibition [15] of 25%.

For `COc1ccc(Cn2c3c(c4c2-c2ccccc2C4=O)C(=O)CCC3)cc1`, the inhibition [15] was 41%.

With `OC[C@H]1O[C@@H](n2cnc3cc(Cl)c(Cl)cc32)[C@H](O)[C@@H]1O` [DICHLORORIBOBENZIMIDAZOLE] the IC50 [18] was 15 µM.

In the case of `O=C1CCCc2c1c1c(n2CCc2ccccc2)-c2ccccc2C1=O`, the inhibition [15] is reported as 67%.

With `O=C1c2ccccc2-c2c1c1c(O)cc(-c3ccccc3)cc1n2Cc1ccccc1` the inhibition [15] was 31%.

`CC1(C)CC(=O)c2c3c(n(Cc4ccccc4)c2C1)-c1ccccc1C3=O` gave an inhibition [15] of 10%.

`O=C1CCCc2c1c1c(n2CCCc2ccccc2)-c2ccccc2C1=O` showed an inhibition [15] of 27%.

In the case of `O=C1CCCc2c1c1c(n2-c2ccccc2)-c2ccccc2C1=O`, the inhibition [15] is reported as 60%.

Work on `COC(=O)C1C(=O)c2c([nH]c3c2C(=O)c2ccccc2-3)CC1C` (configuration not stated) yielded an inhibition [15] of 28%.

For `Cc1cc(O)c2c(c1)C(=O)c1cc(O)cc(O)c1C2=O` [EMODIN], the IC50 [19] was 0.89 µM.

Compound `O=C1CCCc2c1c1c(n2Cc2ccccn2)-c2ccccc2C1=O` has an inhibition [15] of 30%.

Compound `O=C1CCCc2[nH]c3c(c21)C(=O)c1ccccc1-3` has an inhibition [15] of 19%.

`CC1CC(=O)c2c3c(n(Cc4ccccc4)c2C1)-c1ccccc1C3=O` (racemic) showed an inhibition [15] of 11%.

`COc1ccc(CCn2c3c(c4c(O)cccc42)C(=O)c2ccccc2-3)cc1OC` gave an inhibition [15] of 34%.

Work on `CC(C)n1c2c(c3c1-c1ccccc1C3=O)C(=O)CCC2` yielded an IC50 [1] of over 35 µM, an IC50 [2] of over 35 µM and an IC50 (Insulin receptor) of over 35 µM. For the same compound, the inhibition of growth at 20 µM [20] was 25%, the IC50 (Ephrin type-B receptor 4) was over 35 µM and the IC50 [3] was over 35 µM. It also gave an IC50 [4] of over 35 µM, an IC50 (Focal adhesion kinase 1) of over 35 µM and an IC50 (Aurora kinase A) of over 35 µM. For the same compound, the IC50 [5] was over 35 µM, the IC50 [6] was over 35 µM and the IC50 [7] was over 35 µM. The IC50 [8] was over 35 µM, the IC50 [9] was over 35 µM and the IC50 [10] was over 35 µM. For the same compound, the IC50 (Angiopoietin-1 receptor) was over 35 µM, the IC50 (Aurora kinase B) was over 35 µM and the IC50 [11] was over 35 µM. For the same compound, the IC50 [12] was over 35 µM, the IC50 [13] was over 35 µM and the IC50 [14] was over 35 µM.
